Reference: ChEMBL document CHEMBL1123933, “Specific dopamine D-1 and DA1 properties of 4-(mono- and -dihydroxyphenyl)-1,2,3,4-tetrahydroisoquinoline and its tetrahydrothieno[2,3-c]pyridine analogue” (1987)
Active and inactive are the calls of the source. The rule behind the calls is not given here.

Experiments:
Rattus norvegicus [1] = species on record: Rattus norvegicus; assay: Compound was evaluated for the stimulation of rat retinal adenylate cyclase by effect of its alkyl length at 100.0 uM dose; format: functional
Summary of the method: (§1)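 Retinal homogenate, […], incubated 20 min at 30 °C. Stopped with SDS/ATP/cAMP plus [3H]cAMP recovery tracer and 2 min at 85 °C. [32P]cAMP isolated by Salomon column chromatography.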

Rattus norvegicus [2] = species on record: Rattus norvegicus; assay: Compound was evaluated for the stimulation of rat retinal adenylate cyclase by effect of its alkyl length at 1.0 uM dose; format: functional; summary of the method: as §1
Rattus norvegicus [3] = species on record: Rattus norvegicus; assay: Compound was evaluated for the stimulation of rat retinal adenylate cyclase by effect of its alkyl length at 10.0 uM dose; format: functional; summary of the method: as §1
Rattus norvegicus [4] = species on record: Rattus norvegicus; assay: Compound was evaluated for the stimulation of rat retinal adenylate cyclase by effect of its alkyl length at 0.1 uM dose; format: functional; summary of the method: as §1
Rattus norvegicus [5] = species on record: Rattus norvegicus; assay: Compound was evaluated for the stimulation of rat retinal adenylate cyclase at 10.0 uM dose; format: functional; summary of the method: as §1
Rattus norvegicus [6] = species on record: Rattus norvegicus; assay: Compound was evaluated for the stimulation of rat retinal adenylate cyclase at 1.0 uM dose; format: functional; summary of the method: as §1
Rattus norvegicus [7] = species on record: Rattus norvegicus; assay: Compound was evaluated for the stimulation of rat retinal adenylate cyclase at 100.0 uM dose; format: functional; summary of the method: as §1
Rattus norvegicus [8] = species on record: Rattus norvegicus; assay: Compound was evaluated for the stimulation of rat retinal adenylate cyclase at 0.1 uM dose; format: functional; summary of the method: as §1
Canis familiaris = species on record: Canis familiaris; assay: Compound was evaluated for the stimulation of canine renal artery; Inactive; format: functional, organism-based; conditions: Canis lupus familiaris

| Structure (SMILES) | Stimulation (Rattus norvegicus [1]) | Stimulation (Rattus norvegicus [2]) | Stimulation (Rattus norvegicus [3]) | Stimulation (Rattus norvegicus [4]) | Stimulation (Rattus norvegicus [5]) | Stimulation (Rattus norvegicus [6]) | Stimulation (Rattus norvegicus [7]) | Stimulation (Rattus norvegicus [8]) | Activity (Canis familiaris) |
| --- | --- | --- | --- | --- | --- | --- | --- | --- | --- |
| CCCN1Cc2ccccc2C(c2ccc(O)c(O)c2)C1 (stereo not given) | 46.4% | -7.7% | 11.8% |  |  |  |  |  |  |
| CN1Cc2ccccc2C(c2ccc(O)c(O)c2)C1 (stereo not given) | 144.9% | 46.5% | 122.6% | -1.7% |  |  |  |  |  |
| Oc1ccc(C2CNCCc3c2cc(O)c(O)c3Cl)cc1 (stereo not given) [FENOLDOPAM] |  |  |  |  | 201.4% | 176% | 246% | 165.1% |  |
| Oc1ccc(C2CNCc3sccc32)cc1O (stereo not given) |  |  |  |  | 188.6% | 160.2% | 207% | 70.4% |  |
| Oc1ccc(C2CNCc3ccccc32)cc1O (stereo not given) | 288.8% | 87.7% | 188% | 11.5% | 152.7% | 89.6% | 198.8% | 23.6% |  |
| Oc1cccc(C2CNCc3ccccc32)c1 (stereo not given) |  |  |  |  | 47% | 21% | 81% |  | inactive |
| CCN1Cc2ccccc2C(c2ccc(O)c(O)c2)C1 (stereo not given) | 94.1% | -1% | 42.7% | -8.8% |  |  |  |  |  |
| NCCc1ccc(O)c(O)c1 [DOPAMINE] |  |  |  |  | 209.8% | 116.2% | 295.3% | 25.7% |  |
